Experimental data as given in ChEMBL document CHEMBL1125843, “Electron-deficient isoalloxazines: model systems for disulfide prodrug formation” (J Med Chem, 1991).

Legend:
Type in all cases: ADME
[1] = General acid and general base rate constant (10e4kA-) required for the formation of m-nitrothiophenol disulfide.
Outline: (§1)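 Isoalloxazine-catalyzed oxidation of m-nitrothiophenol to its disulfide was quantified by HPLC in phosphate buffer (0.08-0.4 M, pH 7-9) with ionic strength held at 0.4 M (KCl). Isoalloxazine stocks in dry methanol/dichloromethane were diluted into aqueous-methanolic reactions. At fixed pH, k_obs/[mNTP] was plotted against buffer base fraction. The slopes were then plotted against [AH]/[A−] to give k_AH (slope) and k_A− (intercept). Values are the mean of two determinations.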

[2] = Spontaneous rate constant (10e6 ko) required for the formation of m-nitrothiophenol disulfide.; outline: as §1
[3] = […] rate constant (10e7kAH) required for the formation of m-nitrothiophenol disulfide.; outline: as §1

Row | kA- [1] | k'o [2] | kAH [3] | Compound
1 | 2.3 M⁻¹ s⁻¹ | 4.6 M⁻¹ s⁻¹ | 131.7 M⁻¹ s⁻¹ | Cn1c2nc(=O)n(CCCCCCCCS)c(=O)c-2nc2ccc(C#N)cc21
2 | 0.1 M⁻¹ s⁻¹ | 3 M⁻¹ s⁻¹ | 6.8 M⁻¹ s⁻¹ | O=c1nc2n(-c3ccccc3)c3ccccc3nc-2c(=O)n1CCCCCCCCS
